From PubChem
Apaf1 inhib = blocks human Apaf-1 apoptosome activity; inhibition, % at 20 µM; AID 489030; actives 0.71% (n = 330,000); reconstituted apoptosome caspase-3 activity, DEVD-Rh110 fluorescence; active = inhibition of at least 40% at 20 µM
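Material: reconstituted apoptosome with Apaf-1, cytochrome c, caspase-9, procaspase-3, dATP. Technique: Rh110 fluorescence intensity. Buffer or medium: pH 7.5 Hepes buffer with CHAPS, BSA, DTT. Times: 30 min plus 50 min, RT.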
PREPL inh = inhibits the human prolyl oligopeptidase-like enzyme | Q4J6C6 | inhibition, % at 5.96 µM | recombinant PREPL, fluorescence polarization activity-based probe | AID 2751 | actives 0.68% (n = 320,000); in the data active = inhibition above about 43%
PAFAH1B3 FP inh = blocks human PAF acetylhydrolase 1B catalytic subunit 3. recombinant PAFAH1B3, FP-rhodamine probe, fluorescence polarization. actives 0.28% (n = 340,000). Q15102. inhibition, % at 3.39 µM. AID 492972;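 active = inhibition above the screen-wide average of all tested compounds plus 3 SD, cut at about 25% in these data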
PAFAH1B2 inh = inhibitors of human PAFAH1B2 | P68402 | recombinant PAFAH1B2, FP-rhodamine activity probe, fluorescence polarization | inhibition, % at 3.39 µM | actives 1.2% (n = 340,000);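 active = inhibition above the mean of all tested compounds plus 3 SD, cut at about 24% in these data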
Target sequence (P68402 whole entry, looked up): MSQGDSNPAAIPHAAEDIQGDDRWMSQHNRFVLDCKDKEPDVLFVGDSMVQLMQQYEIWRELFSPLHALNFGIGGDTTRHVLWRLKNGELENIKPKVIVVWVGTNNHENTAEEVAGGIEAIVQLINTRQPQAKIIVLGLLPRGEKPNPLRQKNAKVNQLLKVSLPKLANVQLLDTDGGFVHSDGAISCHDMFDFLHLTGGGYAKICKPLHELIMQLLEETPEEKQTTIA
pPAFAH FP inh = inhibitors of human plasma PAF acetylhydrolase (pPAFAH). Q13093. recombinant pPAFAH, FP-rhodamine probe fluorescence polarization. inhibition, % at 3.39 µM. actives 1.5% (n = 330,000);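 active = inhibition above the mean inhibition across the screen plus 3 SD, cut at about 25% in these data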;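 note: inhibitors block binding of the rhodamine activity-based probe so polarization drops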
Target sequence (Q13093 whole entry, looked up): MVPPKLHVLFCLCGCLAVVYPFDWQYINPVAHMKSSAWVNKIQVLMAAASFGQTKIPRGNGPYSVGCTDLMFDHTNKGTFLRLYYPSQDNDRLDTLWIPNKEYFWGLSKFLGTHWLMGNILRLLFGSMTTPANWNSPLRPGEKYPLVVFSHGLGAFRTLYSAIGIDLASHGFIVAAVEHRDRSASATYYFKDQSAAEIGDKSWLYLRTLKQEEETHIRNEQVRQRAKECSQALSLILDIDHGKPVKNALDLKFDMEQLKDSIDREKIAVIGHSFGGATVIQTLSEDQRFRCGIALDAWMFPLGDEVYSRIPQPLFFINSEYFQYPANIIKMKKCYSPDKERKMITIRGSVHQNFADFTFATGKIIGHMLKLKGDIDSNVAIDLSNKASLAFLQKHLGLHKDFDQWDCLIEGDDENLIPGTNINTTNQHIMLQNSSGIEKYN
PAFAH2 inh = PAFAH2 (human) inhibition. inhibition, % at 3.39 µM. actives 0.99% (n = 340,000). Q99487. AID 492956. recombinant PAFAH2, FP-rhodamine activity probe, fluorescence polarization;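 active = inhibition above the mean over all tested compounds plus 3 SD, cut at about 30% in these data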;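 note: inhibitors block probe labeling of enzyme so polarization drops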
Apaf-1 inh conf2 = confirmation of Apaf-1 inhibitors | shares compounds with Apaf1 inhib | reconstituted apoptosome, caspase-3 DEVD-Rh110 fluorescence | inhibition, % at 20 µM | actives 25% (n = 1,800);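 active = mean inhibition of at least 40% at 20 µM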
Rh110 interf inh = Rh110 signal interference in Apaf-1 inhibitor counter-screen; shares compounds with Apaf1 inhib; Rh110 fluorescence interference, quenched caspase reaction; activation (fluorescence interference), % at 20 µM; 1,800 tested, under 10 active;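 active = signal rise of 40% or more at 20 µM, treated as a fluorescence artifact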
Apaf1 inh interf = Apaf-1 inhibitor counter-screen fluorescence artifact; shares compounds with Apaf1 inhib; fluorescence interference counterscreen, Apaf-1 assay format; IC50, µM; 460 tested, under 10 active; call rule not given here
PAFAH2 FP conf = PAFAH2 (human) inhibition, confirmed | shares compounds with PAFAH2 inh | recombinant PAFAH2, FP-rhodamine activity probe, fluorescence polarization | inhibition, % at 3.39 µM | actives 65% (n = 2,300) | AID 493030;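 active = mean inhibition over three repeats above a set limit taken from the earlier primary screen, cut at about 30% in these data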;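 note: inhibitor blocks binding of rhodamine activity probe so polarization falls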
PAFAH1B3 confirm = confirmation of human PAFAH1B3 inhibitors. shares compounds with PAFAH1B3 FP inh. recombinant PAFAH1B3, FP-Rh activity-based probe, fluorescence polarization. actives 30% (n = 390). inhibition, % at 3.39 µM;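 active = average inhibition over triplicate runs above the hit cutoff set in the earlier primary screen, cut at about 25% in these data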
Numbers stand for hits; 0 = inactive; - = no result shown. The list is not random: actives were taken first. Their share in the collection is about 3.5%.

SMILES | Apaf1 inhib | PREPL inh | PAFAH1B3 FP inh | PAFAH1B2 inh | pPAFAH FP inh | PAFAH2 inh | Apaf-1 inh conf2 | Rh110 interf inh | others
CC(=O)c1ccc[n+](CC(=O)NC(C)c2ccccc2)c1 (centres undefined) | 0 | 0 | 0 | 0 | 0 | 0 | - | -
O=C(NCc1cn2ccsc2n1)c1cccs1 | 0 | 0 | 0 | 0 | 0 | 0 | - | -
CCS(=O)(=O)N1CCCC(C(=O)NCCc2ccc(C)cc2)C1 (centres undefined) | 0 | 0 | 0 | 0 | 0 | 0 | - | -
O=C1C(Cl)=C(N2CCCCC2)C(=O)C(Cl)=C1c1cnc(N2CCCCC2)s1 | 48 | - | 0 | 0 | - | 31 | 0 | 0 | PAFAH2 FP conf=0
COc1cccc(OC)c1C1=NC(C)(C)CO1 | 0 | 0 | 0 | 0 | 0 | 0 | - | -
CCc1cccc(C)c1NC(=S)NCc1ccc2c(c1)cc(C)n2C | 54.6 | 0 | 0 | 0 | 0 | 0 | 0 | 0
COc1ccc(S(=O)(=O)Nc2cc(SCC(=O)O)c(O)c3ccccc23)cc1 | 85 | 0 | 44 | 0 | 0 | 0 | 41 | 0 | Apaf1 inh interf=0;PAFAH1B3 confirm=0
COc1ccc(-n2nc(C(=O)NCC(=O)N3CCC(C)CC3)c3ccccc3c2=O)cc1 | 0 | 0 | 0 | 0 | 0 | 0 | - | -
O=C1c2ccccc2C(=O)N1OCCCN1C(=O)c2ccccc2S1(=O)=O | - | - | 0 | 0 | - | 0 | - | -
CCOC(=O)N1CCN(C(=O)CS(=O)(=O)c2cn(Cc3ccc(F)cc3)c3ccccc23)CC1 | 0 | 0 | 0 | 0 | 0 | 0 | - | -
CS(=O)(=O)c1ccccc1C(=O)Nc1ccc(S(=O)(=O)N2CCCC2)cc1 | 0 | 0 | 0 | 0 | 0 | 0 | - | -
CC1(C)C(=O)OC(c2cccn2-c2ccc([N+](=O)[O-])cc2)C(C)(C)C1=O (centres undefined) | 0 | 0 | 0 | 0 | 0 | 0 | - | -
CCOC(=O)c1nn(-c2ccc(C)c(C)c2)c(=O)c2c(N)scc12 | 56 | 0 | 0 | 0 | 0 | 0 | 41 | 0 | Apaf1 inh interf=0
O=C(NCCCN1CCCC1=O)c1ccc(NS(=O)(=O)c2ccc(F)cc2)cc1 | 0 | 0 | 0 | 0 | 0 | 0 | - | -
O=C(c1cccc(S(=O)(=O)Nc2ccccc2Cl)c1)N1CCN(c2ccccc2O)CC1 | 0 | 0 | 0 | 0 | 0 | 0 | - | -
O=C(NC1=C(Nc2ccc(F)cc2)C(=O)c2ccccc2C1=O)c1ccc(Cl)cc1 | 70 | 0 | 26 | 0 | 0 | 0 | 68 | 0 | Apaf1 inh interf=0;PAFAH1B3 confirm=0
COc1cc(C)c2c(c1C=O)Oc1c(c(C)c(O)c3c1C(O)OC3=O)OC2=O (centres undefined) | 56 | 0 | 0 | 0 | 0 | 49 | 0 | 0 | PAFAH2 FP conf=0
O=C(NC1(O)C(=O)c2ccccc2C1=O)c1ccccc1 | 94 | 0 | 36 | 0 | 0 | 0 | 96 | 0 | Apaf1 inh interf=0;PAFAH1B3 confirm=37
O=C(Nc1ccc(O)c(C(=O)O)c1)c1cccc(NC(=O)c2ccco2)c1 | 0 | 0 | 0 | 0 | 0 | 0 | - | -
O=C(NCCCN1CCOCC1)c1ccc(S(=O)(=O)Nc2ccccc2)cc1 | 0 | 0 | 0 | 0 | 0 | 0 | - | -
Nc1nnc2c(n1)CCCC2 | 82.8 | 0 | 0 | 0 | 0 | 0 | 72.0 | 0 | Apaf1 inh interf=0
O=[N+]([O-])c1ccc(C=Nc2cccc3ccccc23)s1 | 68 | 0 | 0 | 0 | 0 | 66 | 0 | 0 | PAFAH2 FP conf=0
COc1cc(OC)c(NC2=CC(=O)C(=O)c3ccccc32)cc1Cl | 92 | 0 | 42 | 0 | 0 | 0 | 92 | 0 | Apaf1 inh interf=0;PAFAH1B3 confirm=33
C=CCn1c(NC(=O)c2ccccc2Cl)c(C#N)c2nc3ccccc3nc21 | 96 | 0 | 60 | 0 | 0 | 0 | 60 | 0 | Apaf1 inh interf=0;PAFAH1B3 confirm=0
CC(=O)N(/N=C1\Sc2ccccc2C1=O)c1ccccc1C | 90 | 0 | 41 | 0 | 0 | 0 | 85 | 0 | Apaf1 inh interf=0;PAFAH1B3 confirm=54
SMILES | Apaf1 inhib | PREPL inh | PAFAH1B3 FP inh | PAFAH1B2 inh | pPAFAH FP inh | PAFAH2 inh | Apaf-1 inh conf2 | Rh110 interf inh | others
Oc1cc(NCCc2cccnc2)cc2cccnc12 | 56.0 | 0 | 0 | 0 | 0 | 0 | 47.1 | 0 | Apaf1 inh interf=0
CCCCC1=CC2=C(c3ccco3)C(=O)C(C)(OC(=O)c3ccc(OC)cc3)C(=O)C2=CN1CCc1ccccn1 (centres undefined) | 0 | 0 | 0 | 0 | 0 | 0 | - | -
COc1ccc(CSCCc2n[nH]c(=S)n2-c2ccccc2)cc1C | 0 | 0 | 0 | 0 | 0 | 0 | - | -
CC1=NN(c2ccccc2)C(=O)/C1=C\c1cn(CCC#N)nc1-c1ccc(Cl)cc1 | 79.8 | 0 | 0 | 0 | 0 | 0 | 0 | 0
Cc1[nH][nH]c(=O)c1C(c1ccc(-c2cccc(Cl)c2)o1)c1c(C)[nH][nH]c1=O | 87 | 0 | 46 | 0 | 0 | 0 | 41 | 0 | Apaf1 inh interf=0;PAFAH1B3 confirm=0
CN(C)S(=O)(=O)c1cccc(C(=O)OCC(=O)Nc2sccc2C(N)=O)c1 | 0 | 0 | 0 | 0 | 0 | 0 | - | -
O=C(CN1Cc2ccccc2C1=O)Nc1ccc2c(c1)OCCO2 | 0 | 0 | 0 | 0 | 0 | 0 | - | -
O=C1/C(=C/c2ccco2)CCc2ccccc21 | 0 | 0 | 0 | 0 | 0 | 0 | - | -
CC(=O)Nc1ccc(NC(=O)CCCn2cnc3ccccc3c2=O)cc1 | 0 | 0 | 0 | 0 | 0 | 0 | - | -
CCOC(=O)c1c(C)n(-c2ccc(C)cc2)c2c(C(C(C)=O)C(=O)O)c(Br)c(O)c(O)c12 (centres undefined) | 50 | 0 | 0 | 0 | 0 | 81 | 62 | 0 | Apaf1 inh interf=0;PAFAH2 FP conf=75
CN(c1ccccc1)S(=O)(=O)c1cccc(C(=O)OCC(=O)NCc2ccccc2)c1 | 0 | 0 | 0 | 0 | 0 | 0 | - | -
COc1ccc(C(=O)c2nccc3cc(OC)c(OC)cc23)cc1OC | 84 | 0 | 57 | 0 | 0 | 0 | 44 | 0 | Apaf1 inh interf=0;PAFAH1B3 confirm=0
COc1ccc(S(=O)(=O)Oc2ccc3cccc(N)c3c2)cc1 | 88 | 0 | - | - | 0 | - | 0 | 0
CC(=O)c1ccc(NC(=O)CC2Nc3cccc4cccc(c34)NC2=O)cc1 (centres undefined) | 88.7 | 0 | 0 | 0 | 0 | 0 | 0 | 0
C[C@@H]1CN([C@H](C)CO)C(=O)Cc2cc(NS(=O)(=O)c3ccc(Cl)cc3)ccc2O[C@H]1CN(C)Cc1ccc(C(F)(F)F)cc1 | 41 | 0 | 0 | 0 | 0 | 0 | 0 | 0
COc1ccccc1N1CCN(CCN2C(=O)C3CCCN3C2=O)CC1 (centres undefined) | 0 | 0 | 0 | 0 | 0 | 0 | - | -
